Reference: ChEMBL document CHEMBL4382248, “Optimization of a 1,3,4-oxadiazole series for inhibition of Ca2+/calmodulin-stimulated activity of adenylyl cyclases 1 and 8 for the treatment of chronic pain” (Eur J Med Chem, 2019)

Experiments:
Assay type in all cases: cell-based
Homo sapiens = species on record: Homo sapiens; assay: Selectivity ratio of IC50 for human AC8 expressed in HEK293 cells to IC50 for human AC1 expressed in HEK293 cells
[1] = Cytotoxicity against HEK293 cells expressing human AC1 at 30 uM preincubated for 30 mins followed by A23187 stimulation and measured after 1 hr by CellTiter-Glo luminescent cell viability assay relative to control; conditions: HEK293 cells expressing human AC1, read-out: Activity
Procedure, shortened: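 Cytotoxicity in HEK lines stably expressing AC1 or AC8: single 30 µM dose, 90 min incubation. Viability was read by luminescent ATP reporter as % of DMSO-treated (100%) and Triton-X-treated (0%) controls.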

Adenylate cyclase type 8 = Adenylate cyclase type 8 (Homo sapiens, UniProt P40145); assay: Inhibition of human AC8 expressed in HEK293 cells assessed as decrease in A23187-stimulated cAMP accumulation at 30 uM preincubated for 30 mins followed by A23187 stimulation and measured after 1 hr by fluorescence assay relative to control
Procedure, shortened: (§1)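 HEK cells stably expressing AC1 or AC8; Ca2+/calmodulin-stimulated cAMP accumulation measured. Dose-response curves began at 30 µM. […] Values are the mean and SEM of three independent experiments.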

[2] = target: Adenylate cyclase type 2 (Homo sapiens) (UniProt Q08462); assay: Inhibition of human AC2 expressed in HEK293 cells assessed as PMA-stimulated cAMP accumulation at 30 uM preincubated for 30 mins followed by PMA stimulation and measured after 1 hr by fluorescence assay relative to control; parameters: scale not given: the % may be the effect or the level left
Procedure, shortened: (§2)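 Group 2 AC2 (PKC-stimulated) or group 3 AC (forskolin-stimulated) cells were exposed to a single 30 µM dose (n = 3). cAMP activity was normalized to DMSO controls set as 100%.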

[3] = target: Adenylate cyclase type 5 (Homo sapiens) (UniProt O95622); assay: Inhibition of human AC5 expressed in HEK293 cells assessed as forskolin-stimulated cAMP accumulation at 30 uM preincubated for 30 mins followed by forskolin stimulation and measured after 1 hr by fluorescence assay relative to control; parameters: scale not given: the % may be the effect or the level left; procedure, shortened: as §2
Adenylate cyclase type 1 = Adenylate cyclase type 1 (Homo sapiens, UniProt Q08828); assay: Inhibition of human AC1 expressed in HEK293 cells assessed as decrease in A23187-stimulated cAMP accumulation preincubated for 30 mins followed by A23187 stimulation and measured after 1 hr by fluorescence assay; procedure, shortened: as §1
Sequence of Adenylate cyclase type 1 (Q08828 whole entry): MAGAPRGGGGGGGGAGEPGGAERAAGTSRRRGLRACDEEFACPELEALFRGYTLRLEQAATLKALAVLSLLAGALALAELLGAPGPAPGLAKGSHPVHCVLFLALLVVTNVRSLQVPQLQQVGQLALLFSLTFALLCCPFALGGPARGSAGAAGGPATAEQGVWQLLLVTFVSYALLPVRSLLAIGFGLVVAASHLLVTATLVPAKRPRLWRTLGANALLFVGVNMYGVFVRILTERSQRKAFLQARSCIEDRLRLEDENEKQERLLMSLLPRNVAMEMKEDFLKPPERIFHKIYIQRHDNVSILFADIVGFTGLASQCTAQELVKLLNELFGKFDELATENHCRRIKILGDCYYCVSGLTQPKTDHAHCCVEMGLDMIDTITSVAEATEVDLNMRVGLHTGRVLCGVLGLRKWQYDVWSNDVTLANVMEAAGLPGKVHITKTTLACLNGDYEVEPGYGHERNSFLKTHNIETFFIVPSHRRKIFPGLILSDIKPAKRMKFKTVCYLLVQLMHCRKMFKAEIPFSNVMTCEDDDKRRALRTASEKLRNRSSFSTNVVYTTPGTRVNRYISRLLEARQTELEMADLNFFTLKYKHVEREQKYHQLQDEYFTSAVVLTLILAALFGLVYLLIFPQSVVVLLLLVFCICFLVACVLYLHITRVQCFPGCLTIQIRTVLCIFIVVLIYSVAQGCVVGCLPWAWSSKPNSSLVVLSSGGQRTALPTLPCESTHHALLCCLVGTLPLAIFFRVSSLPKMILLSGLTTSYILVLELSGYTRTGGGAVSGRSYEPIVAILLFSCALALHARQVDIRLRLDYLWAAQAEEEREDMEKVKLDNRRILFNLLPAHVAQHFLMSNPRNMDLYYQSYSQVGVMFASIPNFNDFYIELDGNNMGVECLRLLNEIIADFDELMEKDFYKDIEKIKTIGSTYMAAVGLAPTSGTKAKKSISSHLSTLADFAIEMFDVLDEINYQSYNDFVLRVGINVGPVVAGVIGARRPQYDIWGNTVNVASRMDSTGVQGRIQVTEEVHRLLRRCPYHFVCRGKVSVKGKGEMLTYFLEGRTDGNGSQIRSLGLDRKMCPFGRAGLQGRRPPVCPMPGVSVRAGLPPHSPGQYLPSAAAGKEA

Sequence of Adenylate cyclase type 8 (P40145 whole entry): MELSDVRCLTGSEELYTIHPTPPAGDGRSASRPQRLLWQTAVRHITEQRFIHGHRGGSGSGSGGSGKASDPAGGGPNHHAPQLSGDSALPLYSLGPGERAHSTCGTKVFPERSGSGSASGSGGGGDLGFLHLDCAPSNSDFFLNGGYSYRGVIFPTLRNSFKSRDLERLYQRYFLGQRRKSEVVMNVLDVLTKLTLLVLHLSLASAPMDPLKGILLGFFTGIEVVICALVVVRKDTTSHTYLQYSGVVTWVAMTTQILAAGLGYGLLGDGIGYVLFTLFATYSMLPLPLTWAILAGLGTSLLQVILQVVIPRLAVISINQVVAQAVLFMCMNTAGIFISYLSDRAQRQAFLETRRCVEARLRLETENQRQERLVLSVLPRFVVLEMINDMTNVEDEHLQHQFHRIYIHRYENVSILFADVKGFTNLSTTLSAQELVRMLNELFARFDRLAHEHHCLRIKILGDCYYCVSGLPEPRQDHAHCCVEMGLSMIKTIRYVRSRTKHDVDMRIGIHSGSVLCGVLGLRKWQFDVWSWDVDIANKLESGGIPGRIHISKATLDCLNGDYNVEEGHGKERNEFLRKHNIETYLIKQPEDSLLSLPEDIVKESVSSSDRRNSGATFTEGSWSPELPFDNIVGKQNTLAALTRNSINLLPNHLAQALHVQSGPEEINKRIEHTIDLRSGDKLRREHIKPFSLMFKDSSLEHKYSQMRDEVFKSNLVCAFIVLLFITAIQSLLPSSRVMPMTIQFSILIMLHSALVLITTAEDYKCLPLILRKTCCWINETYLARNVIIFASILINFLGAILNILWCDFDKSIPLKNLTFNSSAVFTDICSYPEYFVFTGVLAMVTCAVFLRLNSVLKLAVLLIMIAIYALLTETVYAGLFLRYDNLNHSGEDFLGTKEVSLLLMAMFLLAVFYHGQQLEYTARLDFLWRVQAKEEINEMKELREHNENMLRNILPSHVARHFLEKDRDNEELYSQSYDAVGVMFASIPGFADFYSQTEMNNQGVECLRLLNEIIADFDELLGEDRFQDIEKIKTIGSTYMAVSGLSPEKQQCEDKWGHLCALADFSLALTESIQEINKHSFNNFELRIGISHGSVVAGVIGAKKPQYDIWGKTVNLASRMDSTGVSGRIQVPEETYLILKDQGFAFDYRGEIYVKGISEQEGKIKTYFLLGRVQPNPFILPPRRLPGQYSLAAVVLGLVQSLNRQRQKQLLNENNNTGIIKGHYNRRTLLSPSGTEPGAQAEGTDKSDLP
Sequence of Adenylate cyclase type 5 (Homo sapiens) (O95622 whole entry, looked up): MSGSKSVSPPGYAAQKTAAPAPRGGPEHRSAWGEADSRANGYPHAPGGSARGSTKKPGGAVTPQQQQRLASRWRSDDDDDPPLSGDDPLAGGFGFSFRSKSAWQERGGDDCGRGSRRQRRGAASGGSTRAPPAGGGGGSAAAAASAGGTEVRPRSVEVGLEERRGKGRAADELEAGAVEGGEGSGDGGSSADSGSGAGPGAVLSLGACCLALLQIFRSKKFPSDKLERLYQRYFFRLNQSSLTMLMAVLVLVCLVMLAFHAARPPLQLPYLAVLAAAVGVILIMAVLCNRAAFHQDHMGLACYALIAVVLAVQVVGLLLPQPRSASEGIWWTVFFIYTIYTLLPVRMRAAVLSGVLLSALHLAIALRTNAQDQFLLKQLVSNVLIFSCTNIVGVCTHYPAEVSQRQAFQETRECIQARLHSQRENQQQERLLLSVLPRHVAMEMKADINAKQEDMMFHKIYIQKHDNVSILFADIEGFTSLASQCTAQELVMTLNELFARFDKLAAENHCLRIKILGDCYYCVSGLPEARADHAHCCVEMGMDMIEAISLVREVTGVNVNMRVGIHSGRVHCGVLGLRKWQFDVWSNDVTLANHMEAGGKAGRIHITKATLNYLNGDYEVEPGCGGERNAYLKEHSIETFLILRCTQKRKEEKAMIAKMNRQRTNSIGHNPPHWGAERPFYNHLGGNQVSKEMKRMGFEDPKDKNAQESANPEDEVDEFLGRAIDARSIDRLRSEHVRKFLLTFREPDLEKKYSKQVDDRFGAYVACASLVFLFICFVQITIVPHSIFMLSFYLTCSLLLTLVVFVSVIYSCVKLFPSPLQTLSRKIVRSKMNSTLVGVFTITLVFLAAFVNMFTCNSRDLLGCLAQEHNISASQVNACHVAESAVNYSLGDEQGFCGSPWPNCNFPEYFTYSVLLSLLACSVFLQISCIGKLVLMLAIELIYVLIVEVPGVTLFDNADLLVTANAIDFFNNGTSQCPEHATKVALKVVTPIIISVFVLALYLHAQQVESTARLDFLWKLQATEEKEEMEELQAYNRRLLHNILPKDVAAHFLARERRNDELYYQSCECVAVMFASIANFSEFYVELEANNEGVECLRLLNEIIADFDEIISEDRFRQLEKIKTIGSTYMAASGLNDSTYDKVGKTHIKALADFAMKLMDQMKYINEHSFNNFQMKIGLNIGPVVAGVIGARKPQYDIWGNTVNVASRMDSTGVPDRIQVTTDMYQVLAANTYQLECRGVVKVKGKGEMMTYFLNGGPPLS
Sequence of Adenylate cyclase type 2 (Homo sapiens) (Q08462 whole entry): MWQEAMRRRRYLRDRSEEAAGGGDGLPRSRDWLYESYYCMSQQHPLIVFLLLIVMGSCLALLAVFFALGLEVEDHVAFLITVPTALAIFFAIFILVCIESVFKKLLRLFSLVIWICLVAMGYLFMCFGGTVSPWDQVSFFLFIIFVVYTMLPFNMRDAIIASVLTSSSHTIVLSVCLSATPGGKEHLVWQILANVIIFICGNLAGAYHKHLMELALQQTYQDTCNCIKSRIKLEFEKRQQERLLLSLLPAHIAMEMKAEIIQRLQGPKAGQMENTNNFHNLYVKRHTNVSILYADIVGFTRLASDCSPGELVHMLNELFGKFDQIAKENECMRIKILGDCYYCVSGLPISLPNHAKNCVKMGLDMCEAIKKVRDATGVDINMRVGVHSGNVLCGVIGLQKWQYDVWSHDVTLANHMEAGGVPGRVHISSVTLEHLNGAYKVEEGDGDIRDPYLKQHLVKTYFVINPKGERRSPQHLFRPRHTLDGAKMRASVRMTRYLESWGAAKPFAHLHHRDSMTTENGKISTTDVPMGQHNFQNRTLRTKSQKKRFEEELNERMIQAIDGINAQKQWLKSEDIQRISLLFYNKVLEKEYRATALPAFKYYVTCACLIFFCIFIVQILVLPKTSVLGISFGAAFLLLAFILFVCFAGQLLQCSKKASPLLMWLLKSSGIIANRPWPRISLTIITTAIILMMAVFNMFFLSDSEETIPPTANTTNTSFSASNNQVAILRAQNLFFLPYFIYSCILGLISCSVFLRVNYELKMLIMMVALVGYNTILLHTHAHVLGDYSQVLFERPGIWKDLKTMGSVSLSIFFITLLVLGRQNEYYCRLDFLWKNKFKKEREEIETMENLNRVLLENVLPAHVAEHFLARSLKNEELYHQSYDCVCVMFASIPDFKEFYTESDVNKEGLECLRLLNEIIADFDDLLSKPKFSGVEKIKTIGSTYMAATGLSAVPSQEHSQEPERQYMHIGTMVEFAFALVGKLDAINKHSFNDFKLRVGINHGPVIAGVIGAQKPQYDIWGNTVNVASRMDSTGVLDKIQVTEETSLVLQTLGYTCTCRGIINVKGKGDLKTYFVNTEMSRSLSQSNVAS

| SMILES | Ratio IC50 (Homo sapiens) | viability at 1 h, 30 µM [1] [%] | inhibition (Adenylate cyclase type 8) [%] | Activity [2] [%] | Activity [3] [%] | IC50 (Adenylate cyclase type 1) [µM] |
| --- | --- | --- | --- | --- | --- | --- |
| COc1cc(C(=O)Nc2nnc(C3CCCCC3)o2)cc(C(F)(F)F)c1 | 1.9 | 113 | – | – | – | – |
| COc1ccc(C(=O)Nc2nnc(-c3ccc4c(c3)CCCC4)o2)cc1 | > 4.7 | 118 to 121 | 34 | – | – | – |
| O=C(Nc1nnc(-c2ccc(F)cc2)o1)c1ccc(-c2ccccc2)cc1 | 2.7 | 114 | – | – | – | – |
| O=C(Nc1nnc(-c2ccc3c(c2)OCCO3)o1)c1cccc(C(F)(F)F)c1 | 6.3 | 116 | – | – | – | – |
| O=C(Nc1nnc(C2CCCCC2)o1)c1cccc(-c2ccccc2)c1 | 1 | 115 | – | – | – | – |
| O=C(Nc1nnc(-c2ccc(F)cc2)o1)c1ccccc1 | – | 87 | 8 | – | – | – |
| COc1cc(C(=O)Nc2nnc(-c3ccc4c(c3)CCCC4)o2)cc(C(F)(F)F)c1 | 1.1 | 121 | – | – | – | – |
| Cc1ccc(C(=O)Nc2nnc(-c3ccc4c(c3)OCCO4)o2)cc1C | 2.6 | 113 | – | – | – | – |
| Cc1ccc(C(=O)Nc2nnc(-c3ccc4c(c3)CCCC4)o2)cc1 | 0.79 to 7.4 | 107 to 123 | – | 275 | 139 | – |
| O=C(Nc1nnc(-c2ccc(F)cc2)o1)c1ccc(Cl)cc1 | – | 84 | 11 | – | – | – |
| O=C(Nc1nnc(C2CCCCC2)o1)c1ccc(Br)cc1 | 2.9 | 108 | – | – | – | – |
| O=C(Nc1nnc(-c2ccc(F)cc2)o1)c1cccc(C(F)(F)F)c1 | 5.8 | 108 | – | – | – | – |
| O=C(Nc1nnc(C2CCCCC2)o1)c1cccc(F)c1 | – | 87 | 11 | – | – | 11 |
| CC(C)Oc1ccc(C(=O)Nc2nnc(-c3ccc4c(c3)CCCC4)o2)cc1 | 0.73 to 1.2 | 124 to 129 | – | – | – | – |
| Cc1ccc(C(=O)Nc2nnc(C3CCCCC3)o2)cc1 | – | 111 | 1 | – | – | 16 |
| CC(C)Oc1ccc(C(=O)Nc2nnc(-c3ccc4c(c3)OCCO4)o2)cc1 | – | 160 | 39 | – | – | – |
| O=C(Nc1nnc(-c2ccc3c(c2)CCCC3)o1)c1ccc(F)cc1 | 3.7 | 110 | – | – | – | – |
| CC(C)Oc1ccc(C(=O)Nc2nnc(-c3cccs3)o2)cc1 | – | 73 to 81 | 24 to 35 | – | – | – |
| CCc1ccc(C(=O)Nc2nnc(-c3ccc4c(c3)CCCC4)o2)cc1 | 1.7 | 114 | – | – | – | – |
| O=C(Nc1nnc(-c2ccc3c(c2)CCCC3)o1)c1cccc(F)c1 | 4.2 | 94 | – | – | – | – |
| O=C(Nc1nnc(-c2ccc3c(c2)OCCO3)o1)c1ccccc1 | > 1 | 87 | 24 | – | – | – |
| COc1cccc(C(=O)Nc2nnc(-c3ccc4c(c3)CCCC4)o2)c1 | 0.83 to 8.1 | 111 to 124 | – | – | – | – |
| CC(C)Oc1ccc(C(=O)Nc2nnc(-c3ccccc3)o2)cc1 | > 5.5 | 101 | 43 | – | – | 5.4 |
| CC(C)Oc1ccc(C(=O)Nc2nnc(C3CCCCC3)o2)cc1 | – | 99 | 35 | – | – | – |
| Cc1cc(C(=O)Nc2nnc(-c3ccc4c(c3)CCCC4)o2)cc(C(F)(F)F)c1 | 0.26 | 116 | – | – | – | – |
| COc1cccc(C(=O)Nc2nnc(-c3ccc4c(c3)OCCO4)o2)c1 | – | 103 | 18 | – | – | – |
| O=C(Nc1nnc(-c2cccs2)o1)c1ccc(Br)cc1 | – | 110 | 41 | – | – | – |

| SMILES | Ratio IC50 (Homo sapiens) | viability at 1 h, 30 µM [1] [%] | inhibition (Adenylate cyclase type 8) [%] | Activity [2] [%] | Activity [3] [%] | IC50 (Adenylate cyclase type 1) [µM] |
| --- | --- | --- | --- | --- | --- | --- |
| Cc1ccc(C(=O)Nc2nnc(C3CCCCC3)o2)cc1C(F)(F)F | 1.9 | 139 | – | – | – | – |
| CCc1ccc(C(=O)Nc2nnc(C3CCCCC3)o2)cc1 | – | 119 | 44 | – | – | – |
| O=C(Nc1nnc(-c2ccc(F)cc2)o1)c1ccc(Br)cc1 | – | 103 | 33 | – | – | – |
| CSc1cccc(C(=O)Nc2nnc(C3CCCCC3)o2)c1 | > 4.5 | 117 to 137 | 31 to 43 | – | – | – |
| CCc1ccc(C(=O)Nc2nnc(-c3ccc(F)cc3)o2)cc1 | – | 95 | 32 | – | – | – |
| CSc1cccc(C(=O)Nc2nnc(-c3ccc4c(c3)OCCO4)o2)c1 | – | 109 | 37 | – | – | 9.5 |
| Cc1ccc(C(=O)Nc2nnc(-c3ccc4c(c3)CCCC4)o2)cc1C(F)(F)F | 0.5 | 115 | – | – | – | – |
| O=C(Nc1nnc(-c2ccc3c(c2)OCCO3)o1)c1ccc(Br)cc1 | 6.8 | 121 | – | 198 | 159 | – |
| O=C(Nc1nnc(-c2ccc(F)cc2)o1)c1ccc(F)cc1 | – | 100 | 14 | – | – | – |
| O=C(Nc1nnc(C2CCCCC2)o1)c1ccc(F)cc1 | – | 95 | 7 | – | – | 13 |
| COc1ccc(C(=O)Nc2nnc(-c3cccs3)o2)cc1 | – | 97 | 10 | – | – | – |
| O=C(Nc1nnc(-c2ccc(F)cc2)o1)c1ccc(S(=O)(=O)N2CCCCC2)cc1 | – | 119 | 38 | – | – | 16 |
| Cc1ccc(C(=O)Nc2nnc(-c3ccc(F)cc3)o2)cc1C | – | 95 | 42 | – | – | – |
| O=C(Nc1nnc(C2CCCCC2)o1)c1ccccc1 | – | 87 | 2 | – | – | 25 |
| Cc1ccc(C(=O)Nc2nnc(-c3ccc(F)cc3)o2)cc1C(F)(F)F | 1.9 | 133 | – | – | – | – |
| O=C(Nc1nnc(-c2cccs2)o1)c1ccccc1 | – | 97 | 18 | – | – | 28 |
| O=C(Nc1nnc(-c2ccc3c(c2)CCCC3)o1)c1ccccc1 | 1.1 to 5.6 | 84 to 124 | – | – | – | – |
| COc1ccc(C(=O)Nc2nnc(-c3ccc(F)cc3)o2)cc1 | – | 82 | 20 | – | – | 13 |
| Cc1ccc(C(=O)Nc2nnc(C3CCCCC3)o2)cc1C | 5.4 | 112 | – | – | – | – |
| Cc1cc(C(=O)Nc2nnc(C3CCCCC3)o2)cc(C(F)(F)F)c1 | 2.9 | 125 | – | – | – | – |
| CSc1cccc(C(=O)Nc2nnc(-c3cccs3)o2)c1 | – | 110 | 34 | – | – | – |
| COc1cccc(C(=O)Nc2nnc(-c3ccc(F)cc3)o2)c1 | – | 99 | 23 | – | – | – |
| O=C(Nc1nnc(C2CCCCC2)o1)c1cccc(C(F)(F)F)c1 | > 3.6 | 102 | – | – | – | – |
| O=C(Nc1nnc(C2CCCCC2)o1)c1ccc(Cl)cc1 | – | 89 | 10 | – | – | 14 |
| COc1ccc(C(=O)Nc2nnc(C3CCCCC3)o2)cc1 | – | 82 | 6 | – | – | – |
| CSc1cccc(C(=O)Nc2nnc(-c3ccc4c(c3)CCCC4)o2)c1 | 5.5 to 10 | 118 to 137 | – | – | – | – |
| O=C(Nc1nnc(-c2ccc(F)cc2)o1)c1cccc(F)c1 | – | 104 | 35 | – | – | 11 |
